Bioassay records (PubChem BioAssay)
This excerpt belongs to a sample that is enriched for hits.
RORA inh: inhibitors of orphan receptor RORA, primary screen, cell-based, luminescence | Nuclear receptor ROR-alpha (Homo sapiens), P35398 | CHO-K1 Gal4-RORA LBD luciferase reporter | inhibition, % at 10 µM | 65,000 compounds, 0.43% hits | AID 561, 2006;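 active means inhibition above the mean of all tested compounds plus 3 SD, cut at about 52% in these data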;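 further: 0% = RORA-transfected cells with DMSO and 100% = mock-transfected cells lacking RORA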
Target sequence (P35398 whole entry, looked up, the tested form may be a part): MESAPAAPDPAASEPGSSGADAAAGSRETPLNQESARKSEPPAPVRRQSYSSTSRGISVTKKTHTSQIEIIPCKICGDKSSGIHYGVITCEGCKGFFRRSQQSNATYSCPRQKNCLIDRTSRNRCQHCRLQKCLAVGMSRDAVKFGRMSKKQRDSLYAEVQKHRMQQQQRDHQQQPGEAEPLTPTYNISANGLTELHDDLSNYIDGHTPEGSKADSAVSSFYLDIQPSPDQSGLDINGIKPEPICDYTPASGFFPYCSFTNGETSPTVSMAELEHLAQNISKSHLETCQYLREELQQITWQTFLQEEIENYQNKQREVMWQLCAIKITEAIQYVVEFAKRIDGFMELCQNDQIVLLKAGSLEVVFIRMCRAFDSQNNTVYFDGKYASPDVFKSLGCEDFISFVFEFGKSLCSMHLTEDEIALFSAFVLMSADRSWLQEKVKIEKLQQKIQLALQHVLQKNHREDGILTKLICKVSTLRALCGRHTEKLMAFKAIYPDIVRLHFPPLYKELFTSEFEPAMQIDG
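System: transiently transfected CHO-K1 cells, Gal4-DBD/human RORA-LBD fusion plus 5xGal4-luciferase reporter. Doses: one dose of 10 µM final. Timing: 20 h compound treatment, 37 °C. Measured by: luminescence. Evaluation: % inhibition of basal luciferase versus +RORA/-RORA DMSO controls. Benchmarks: mock-transfected cells as 100%, +RORA DMSO cells as 0%. Replicates: single test per compound.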
An asterisk follows results filed as active.

SMILES	RORA inh
CCOC(=O)N(c1ccccc1)P1(=S)OCC(C)O1 (stereo unspecified)	20.2
C[C@@]1(CO)[C@H](O)CC[C@@]2(C)[C@H]1CC[C@H]1C[C@@H]3C[C@@]12CC[C@]3(O)CO	82.0*
CCCCn1c(O)c(C(C)=NCc2ccc(F)cc2)c(=O)[nH]c1=O	12.0
CN(C)C(=O)Nc1cccc(OC(=O)N(C)C)c1	14.6
CC1CC2(O)c3no[n+]([O-])c3CCC2N1O (stereo unspecified)	4.9
CCCCCCOc1ccc(CN2CCN(C)CC2)cc1	5.1
Cn1ncnc2c(=O)n(C)c(=O)nc1-2	97.5*
Cc1ccc(-n2c(O)c(C=Nc3ccccc3N)c(=O)[nH]c2=O)cc1C	-55.4
COc1ccc(CN2CCCCC2c2cccnc2)cc1C (stereo unspecified)	-10.8
CCS(=O)(=O)N1CCC(C(=O)N2CCC3(CC2)OCCO3)CC1	1.2
